MC4R antagonist = blocks human MC4R cAMP signaling; inhibition, % at 6.5 µM; 0.48% of 360,000 active; MC4R-expressing cells, MTII-stimulated cAMP, LANCE TR-FRET;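 active means inhibition above its plate's cutoff, the mean of tested wells on that plate plus 3 SD, cut at about 29% in these data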
Target sequence (P32245 whole entry, looked up): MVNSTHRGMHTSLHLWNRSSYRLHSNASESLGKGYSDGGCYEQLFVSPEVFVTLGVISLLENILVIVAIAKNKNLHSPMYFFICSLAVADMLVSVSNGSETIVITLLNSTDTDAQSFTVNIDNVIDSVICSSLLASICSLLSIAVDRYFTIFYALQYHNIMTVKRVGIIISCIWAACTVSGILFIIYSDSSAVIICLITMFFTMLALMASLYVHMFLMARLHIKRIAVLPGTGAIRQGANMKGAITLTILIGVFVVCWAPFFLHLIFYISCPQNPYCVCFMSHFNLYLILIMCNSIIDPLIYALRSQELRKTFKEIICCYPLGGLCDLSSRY
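system = U2OS cells with stable human MC4R expression | also added = Melanotan II challenge after compound preincubation | dosing = one concentration, 6.5 µM nominal | incubation = compound 30 min, challenge 1 h, detection 1 h | measured by = TR-FRET with Eu-cAMP and labeled anti-cAMP, 671 nm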
TAAR1 antagonist = antagonists of human TAAR1 | AID 624466 | 1.5% of 360,000 active | CHO RD-HGA16 TAAR1, Fluo-8 calcium fluorescence, antagonist | Q96RJ0 | inhibition, % at 3 µM;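 active means inhibition above a per-plate cutoff, the mean inhibition of test compounds on that plate plus 3 SD, cut at about 49% in these data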
Target sequence (Q96RJ0 whole entry, looked up): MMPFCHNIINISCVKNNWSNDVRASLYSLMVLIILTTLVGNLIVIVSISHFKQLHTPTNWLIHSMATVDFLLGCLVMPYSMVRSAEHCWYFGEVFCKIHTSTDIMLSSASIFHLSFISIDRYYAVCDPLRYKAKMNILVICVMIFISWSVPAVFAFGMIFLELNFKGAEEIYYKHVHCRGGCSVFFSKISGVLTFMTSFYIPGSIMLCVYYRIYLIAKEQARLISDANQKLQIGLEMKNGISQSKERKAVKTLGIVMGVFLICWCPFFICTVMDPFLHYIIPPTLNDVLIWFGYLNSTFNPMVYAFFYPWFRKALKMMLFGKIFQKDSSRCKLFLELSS
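test system = CHO RD-HGA16 cells bearing hTAAR1 | replication = singlicate | controls = DMSO-only wells and EC80 β-PEA-stimulated wells | reagent = EC80 β-phenethylamine stimulus | read-out basis = percent inhibition of PEA-evoked calcium signal, max/basal emission ratio | schedule = seeding 17-24 h prior, 75-min 37 °C, 30-min RT dye loading | signal = kinetic Fluo-8 calcium fluorescence measurement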
Beta2AR agonist = activates human beta-2 adrenergic receptor causing internalization. AID 504454. P07550. response, % (no concentration beside the values). Am2.2-beta2AR cells, FAP receptor internalization, flow cytometry. 0.43% of 340,000 active;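 active means response above a set limit, near 3 SD of response in nonfluorescent compounds, cut at about 42% in these data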
TAAR1 ag = agonists of human TAAR1. Q96RJ0. 0.99% of 360,000 active. CHO RD-HGA16 TAAR1, Fluo-8 calcium fluorescence; vehicle wells 0%, saturating PEA agonist 100%. activation, % at 3 µM;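 active means activation above the mean activation of all test compounds in the run plus 3 SD, cut at about 38% in these data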
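Test system: RD-HGA16 (CHO) cells co-expressing Gα16 and hTAAR1 / Benchmarks: DMSO vehicle as 0%, PEA at EC100 as 100% / Repeats: no replicates (n 1) / Measure: % activation from peak over basal fluorescence ratio, DMSO-to-PEA scaled / Timing: 17-24 h plating, Fluo-8 75 min 37 °C, 30 min RT / Technique: kinetic Fluo-8 calcium fluorescence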
MC4R barr agon = activates human MC4R beta-arrestin recruitment; U2OS MC4R beta-arrestin complementation, luminescence; percent of melanotan II response, DMSO zero; P32245; 0.98% of 360,000 active; activation, % at 8.9 µM; AID 540308;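 active means activation above a per-plate cutoff, the mean activation of sample wells on that plate plus 3 SD, cut at about 8% in these data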
m5-HT2A agonist = activates the mouse 5-HT2A serotonin receptor; P35363; CHO-K1 mHTR2A beta-arrestin complementation, luminescence; percent of 30 µM serotonin response; activation, % at 7.6 µM; 0.66% of 360,000 active; AID 624169;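 active means activation above a run cutoff, the mean activation of all tested compounds plus 3 SD, cut at about 14% in these data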
TAAR1 ag conf = human TAAR1 agonism, confirmed. shares compounds with TAAR1 ag. CHO RD-HGA16 TAAR1, Fluo-8 calcium fluorescence; scaled: DMSO 0%, maximal phenethylamine 100%. activation, % at 3 µM. 82% of 2,400 active. AID 651783;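 active means activation above a cutoff set at the run's mean compound activation plus 3 SD, cut at about 39% in these data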
Ga16 nonsel ag = nonselective agonism, TAAR1 counter-screen; shares compounds with TAAR1 ag; CHO-Ga16 parental, Fluo-8 calcium fluorescence; normalized to maximal ATP response, DMSO zero; activation, % at 3 µM; 50% of 2,400 active;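 active means activation above the run cutoff, the mean activation over all tested wells plus 3 SD, cut at about 12% in these data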
TAAR1 desens = human TAAR1 agonist that also desensitizes the receptor | CHO RD-HGA16 hTAAR1, Fluo-8 calcium, beta-PEA response inhibition | shares compounds with TAAR1 ag | inhibition, % at 3 µM | 46% of 2,400 active;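 active means inhibition above the run cutoff, the mean inhibition of all test compounds plus 3 SD, cut at about 49% in these data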;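 further: beta-PEA stimulus applied at its EC80; loss of beta-PEA calcium signal after compound pretreatment read as receptor desensitization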
Ga16 antag count = nonselective Ga16 antagonism, counter-screen. inhibition, % at 3 µM. shares compounds with TAAR1 ag. 39% of 2,400 active. CHO-Ga16 ATP-induced calcium, Fluo-8 fluorescence;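 active means inhibition above the plate's mean compound inhibition plus 3 SD, computed per plate, cut at about 22% in these data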
A number is an active result; . = inactive; / = no result given. In the library only some 4.3% were active in any assay of this set; here they are far more common.

SMILES	MC4R antagonist	TAAR1 antagonist	Beta2AR agonist	TAAR1 ag	MC4R barr agon	m5-HT2A agonist	TAAR1 ag conf	Ga16 nonsel ag	TAAR1 desens	Ga16 antag count
Cc1ccc(O)c(C(=O)CC(=O)c2cccc(F)c2)c1	.	.	.	54	.	.	.	19	.	22
Cc1ccc(C(=O)N2CCN(Cc3nc4sc5c(c4c(=O)[nH]3)CCCC5)CC2)cc1	.	.	.	.	.	.	/	/	/	/
O=c1nc(N2CCCCC2)nc(Nc2ccccc2)[nH]1	.	69	.	66	.	.	73	.	80	.
COC(=O)c1cc(C)nc2c1c(C)nn2-c1ccccc1	.	.	.	.	.	.	/	/	/	/
CC(C)(C)C1CCc2onc(C(=O)NC3CCCC3)c2C1 (configuration not stated)	.	.	.	45	.	.	71	39	.	.
O=C(CN1C(=O)NC2(CCCC2)C1=O)OCc1ccccc1F	.	.	.	.	.	.	/	/	/	/
COc1cc(NC(=O)c2ccc(F)cc2)ccc1NC(=O)c1cc2ccccc2o1	.	.	.	.	.	.	/	/	/	/
CC1(C(=O)NCc2cccnc2)CCN1C(=O)Cc1cccs1 (configuration not stated)	.	.	/	.	.	.	/	/	/	/
CC(C)(C)CN1CCNC(=O)C1CC(=O)N1CCOc2ccccc2C1 (configuration not stated)	.	.	.	59	.	.	54	.	.	.
CC(OC(=O)c1ccc(Br)o1)C(=O)NCC1CCCCC1 (configuration not stated)	.	.	.	.	.	.	/	/	/	/
CCOc1ccccc1N1CCN(C(=O)c2ccncc2)CC1	.	.	.	.	.	.	/	/	/	/
CCOC(=O)Cn1c(=O)oc2cc(S(=O)(=O)Nc3ccc(F)cc3)ccc21	.	.	.	89	.	.	109	69	52	32
CC1(c2ccc(OC(F)F)cc2)NC(=O)N(/N=C/c2c(O)ccc3ccccc23)C1=O (configuration not stated)	.	54	.	64	.	.	68	48	73	59
Cc1cc(C)c(S(=O)(=O)NCCc2ccccc2)c(C)c1	.	.	.	46	8.4	.	52	.	.	.
O=C(O)CC(NC(=O)C1c2ccccc2Oc2ccccc21)c1ccc(OC2CCCC2)cc1 (configuration not stated)	.	.	.	58	.	.	83	49	.	.
O=Cc1ccc(C(=O)OCC(=O)NCc2ccco2)cc1	.	.	.	.	.	.	/	/	/	/
Cc1nnc(SCC(=O)NCCC2=CCCCC2)[nH]c1=O	.	69	.	74	.	.	95	.	88	.
CCCC[C@H](CN(N=O)[C@@H](Cc1ccccc1)CN(C)N=O)N(CCc1ccccc1)N=O	.	.	.	57	.	.	64	.	.	.
Cc1ccc(-c2nc3c(c(=O)[nH]c(=O)n3Cc3ccccc3)n2Cc2ccccc2)o1	.	.	.	.	.	.	/	/	/	/
Cc1ccc(CN2C(=O)C(=O)c3cc(C)ccc32)cc1	.	.	.	.	.	.	/	/	/	/
Cc1ccc(NS(=O)(=O)c2ccc(C(=O)N3CC(C)OC(C)C3)cc2)cc1 (configuration not stated)	.	57	.	127	.	.	118	68	61	31
Nc1sc2c(c1C(=O)NCCc1ccccc1)CCCC2	/	64	/	76	/	.	90	.	79	.
CCCCc1c(Cc2cccc(F)c2)ncn1CCc1ccccc1OC	/	.	/	48	/	.	48	.	50	33
C=CCC(O)(CC=C)CNC(=O)c1ccc(OC)c(OC2CCN(C(C)=O)CC2)c1	.	.	.	.	.	.	/	/	/	/
COc1ccc(Nc2nc(N3CCCC3)c3ccccc3n2)cc1	.	.	.	67	.	.	89	.	86	.
SMILES	MC4R antagonist	TAAR1 antagonist	Beta2AR agonist	TAAR1 ag	MC4R barr agon	m5-HT2A agonist	TAAR1 ag conf	Ga16 nonsel ag	TAAR1 desens	Ga16 antag count
Cc1ccc(NC(=O)CN2C(=O)S/C(=C/c3ccc(O)c([N+](=O)[O-])c3)C2=O)cc1C	.	80	.	91	.	.	.	.	.	.
O=C(N/N=C/c1ccc(-c2ccccc2[N+](=O)[O-])o1)c1cccnc1	.	.	.	.	.	.	/	/	/	/
O=C(O)CCN1C(=O)c2ccc(NC(=O)c3cccs3)cc2C1=O	.	.	.	.	.	.	/	/	/	/
O=C(c1ccc(S(=O)(=O)Nc2ccccc2)cc1)N1CCCC(C(F)(F)F)C1 (configuration not stated)	.	65	.	116	.	.	99	58	57	30
Cc1csc(NC(=O)CSc2nc(=O)[nH]c3c2CCCC3)n1	.	.	.	.	.	.	/	/	/	/
COC(=O)C1=C(C)N(Cc2cccc(C(F)(F)F)c2)C(=NCc2ccccc2C(F)(F)F)NC1c1ccc(Cl)cc1 (configuration not stated)	/	.	/	.	/	/	/	/	/	/
O=C(N[C@H](C(=O)N1CCC[C@H]1C(=O)NCCc1ccccc1Cl)c1ccccc1)c1ccco1	/	.	/	41	/	/	57	.	60	.
Cc1ccc(CNC(=O)c2cccnc2Sc2cccc(Cl)c2)cc1	.	.	.	73	.	.	82	40	.	35
CCN=C1NC(c2ccc(Cl)cc2)C(C(=O)OC)=C(C)N1Cc1cccc(C(F)(F)F)c1 (configuration not stated)	/	74	/	56	/	/	65	35	82	59
CN1CCc2c(sc3c2C(=O)NC(c2cccc(OC(=O)c4cccs4)c2)N3)C1 (configuration not stated)	.	.	.	.	.	.	/	/	/	/
Cc1ccccc1-c1cc2nc(OCC3CCCO3)n(C)c(=O)c2s1 (configuration not stated)	.	.	/	.	.	.	/	/	/	/
CCCCc1c(-c2ccccc2OC)ncn1CCc1cccc(Cl)c1	/	.	/	66	/	.	84	19	83	34

From PubChem
